In ChEMBL document CHEMBL1129945, “New 2-piperazinylbenzimidazole derivatives as 5-HT3 antagonists. Synthesis and pharmacological evaluation” (J Med Chem, 1997):

Columns and labels:
[1] = target: 5-hydroxytryptamine receptor 4 (Cavia porcellus, UniProt O70528); assay: In vitro by displacement of [3H]GR-113808 from 5-hydroxytryptamine 4 receptor on guinea pig striatal membrane; parameters: species or system Striatum
Procedure, shortened: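 Striatal membranes from male Dunkin-Hartley guinea pigs (350-400 g) in 50 mM Hepes pH 7.4, 800-900 µg protein. Nonspecific binding with 10 µM 5-HT. Incubation 30 min at 25 °C, then filtration and scintillation counting. Triplicate, 10-12 concentrations, two experiments. IC50 and Ki calculated.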

[2] = target: T1, 5-hydroxytryptamine receptor 1A (Rattus norvegicus, UniProt P19327); assay: In vitro by displacement of [3H]8-OH-DPAT from 5-hydroxytryptamine 1A receptor on rat cortical membrane
T1 sequence (P19327 whole entry): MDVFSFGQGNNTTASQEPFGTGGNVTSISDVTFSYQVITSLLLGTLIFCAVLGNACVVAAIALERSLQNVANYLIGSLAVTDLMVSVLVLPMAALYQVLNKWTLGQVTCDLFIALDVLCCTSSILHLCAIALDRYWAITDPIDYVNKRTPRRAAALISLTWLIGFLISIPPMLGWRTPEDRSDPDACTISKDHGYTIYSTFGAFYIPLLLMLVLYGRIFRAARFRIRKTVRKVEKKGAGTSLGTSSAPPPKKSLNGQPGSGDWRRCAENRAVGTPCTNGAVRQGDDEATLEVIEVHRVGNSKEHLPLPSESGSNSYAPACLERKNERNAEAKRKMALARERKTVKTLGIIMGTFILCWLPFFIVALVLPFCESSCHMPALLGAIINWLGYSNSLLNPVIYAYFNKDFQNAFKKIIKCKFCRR
Procedure, shortened: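 Cerebral cortex membranes from adult male Wistar rats (220-280 g) in 50 mM Tris-HCl with 4 mM CaCl2, 0.1% ascorbate and 10 µM pargyline. [3H]8-OH-DPAT at 1.5 nM final. Nonspecific binding with 10 µM 5-HT. Incubation 30 min at 37 °C. Triplicate, 10-12 concentrations, two experiments. IC50 and Ki calculated.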

[3] = target: 5-hydroxytryptamine receptor 2A (Rattus norvegicus, UniProt P14842); assay: Binding affinity was evaluated in vitro by displacement of [3H]ketanserin from 5-hydroxytryptamine 2A receptor on rat cortical membrane
Chain of 5-hydroxytryptamine receptor 2A (P14842 whole entry): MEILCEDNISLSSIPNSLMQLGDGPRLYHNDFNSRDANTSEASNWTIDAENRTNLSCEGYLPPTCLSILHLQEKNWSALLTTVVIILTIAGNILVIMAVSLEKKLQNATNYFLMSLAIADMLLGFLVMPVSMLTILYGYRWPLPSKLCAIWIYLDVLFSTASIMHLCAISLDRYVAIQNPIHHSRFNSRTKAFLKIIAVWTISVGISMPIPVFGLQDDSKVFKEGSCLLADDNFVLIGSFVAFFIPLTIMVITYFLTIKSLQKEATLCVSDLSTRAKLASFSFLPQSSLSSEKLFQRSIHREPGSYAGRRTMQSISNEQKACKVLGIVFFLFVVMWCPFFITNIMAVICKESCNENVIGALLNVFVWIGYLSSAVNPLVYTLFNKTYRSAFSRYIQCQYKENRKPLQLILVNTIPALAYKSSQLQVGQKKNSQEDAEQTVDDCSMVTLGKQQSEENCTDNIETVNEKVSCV
Procedure, shortened: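 Prefrontal cortex membranes from adult male Wistar rats (220-280 g), final dilution 1:60 wt/vol in 50 mM Tris-HCl. Displacer added in Tris-HCl with 10% ethanol. [3H]ketanserin at 0.8 nM final. Nonspecific binding with 1 µM methysergide. Triplicate competition, 10-12 displacer concentrations, two separate experiments. Filtration and scintillation counting. IC50 and Ki calculated.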

[4] = target: T2, Serotonin 3 (5-HT3) receptor (Rattus norvegicus, UniProt P35563+Q9JJ16); assay: In vitro by displacement of [3H]LY-278584 from 5-hydroxytryptamine 3 receptor on rat entorhinal cortex
T2 sequence (P35563 whole entry): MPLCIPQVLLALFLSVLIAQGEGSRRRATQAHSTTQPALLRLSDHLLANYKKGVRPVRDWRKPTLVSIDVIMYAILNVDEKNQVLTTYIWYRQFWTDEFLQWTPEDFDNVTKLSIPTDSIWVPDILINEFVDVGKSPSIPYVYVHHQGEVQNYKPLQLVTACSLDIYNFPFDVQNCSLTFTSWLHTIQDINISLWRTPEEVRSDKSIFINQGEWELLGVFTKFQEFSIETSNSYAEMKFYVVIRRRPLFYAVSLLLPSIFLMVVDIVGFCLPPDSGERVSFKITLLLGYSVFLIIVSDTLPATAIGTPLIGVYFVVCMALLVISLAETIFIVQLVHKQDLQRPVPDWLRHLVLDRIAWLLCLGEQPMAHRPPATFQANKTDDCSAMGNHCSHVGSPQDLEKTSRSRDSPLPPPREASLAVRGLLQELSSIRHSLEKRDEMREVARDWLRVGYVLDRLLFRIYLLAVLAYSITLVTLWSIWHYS
T2 sequence (Q9JJ16 whole entry): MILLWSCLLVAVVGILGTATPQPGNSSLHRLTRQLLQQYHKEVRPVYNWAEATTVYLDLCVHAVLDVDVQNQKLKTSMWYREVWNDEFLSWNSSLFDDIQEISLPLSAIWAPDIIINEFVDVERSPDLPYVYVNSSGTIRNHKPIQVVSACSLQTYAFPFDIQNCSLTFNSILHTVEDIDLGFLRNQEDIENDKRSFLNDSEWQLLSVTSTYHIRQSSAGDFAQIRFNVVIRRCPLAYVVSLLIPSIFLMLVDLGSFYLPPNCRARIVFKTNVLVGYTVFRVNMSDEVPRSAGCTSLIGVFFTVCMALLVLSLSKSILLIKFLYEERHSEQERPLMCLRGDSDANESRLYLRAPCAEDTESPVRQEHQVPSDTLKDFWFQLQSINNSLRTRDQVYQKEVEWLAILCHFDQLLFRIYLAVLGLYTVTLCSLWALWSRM
Procedure, shortened: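 Entorhinal cortex membranes from male Wistar rats (220-280 g), 500-600 µg protein, in 50 mM Tris-HCl with 5 mM CaCl2, 0.1% ascorbate and 10 µM pargyline. Nonspecific binding with 10 µM 5-HT. Incubation 30 min at 25 °C. Triplicate, 10-12 concentrations, two experiments. IC50 and Ki calculated.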

[5] = target: D(2) dopamine receptor (Rattus norvegicus, UniProt P61169); assay: In vitro by displacement of [3H]raclopride from Dopamine receptor D2 on rat striatal membrane; parameters: species or system Striatum
Chain of D(2) dopamine receptor (P61169 whole entry): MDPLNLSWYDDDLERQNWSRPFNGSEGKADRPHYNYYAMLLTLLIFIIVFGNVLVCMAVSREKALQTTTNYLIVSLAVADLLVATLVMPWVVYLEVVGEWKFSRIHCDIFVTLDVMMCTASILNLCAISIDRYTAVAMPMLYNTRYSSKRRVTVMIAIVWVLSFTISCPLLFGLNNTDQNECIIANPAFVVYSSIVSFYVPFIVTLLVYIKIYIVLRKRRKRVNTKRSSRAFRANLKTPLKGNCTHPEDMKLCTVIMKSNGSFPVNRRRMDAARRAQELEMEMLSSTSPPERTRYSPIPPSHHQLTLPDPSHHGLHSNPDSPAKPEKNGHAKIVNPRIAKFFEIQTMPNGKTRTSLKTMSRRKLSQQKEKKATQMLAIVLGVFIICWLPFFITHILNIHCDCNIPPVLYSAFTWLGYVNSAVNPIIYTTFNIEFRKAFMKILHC

[6] = tested on: Rattus norvegicus; assay: In vivo effective dose against Bezold-Jarisch reflex evoked by 5-HT in urethane-anesthetized rats; assay type: functional
Procedure, shortened: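 Bradycardia induced by iv bolus of 5-HT 30 µg/kg. Antagonist or saline given iv (1 mL/kg) after recovery, and 5-HT challenge repeated 5 min later. Heart rate taken from the carotid pressure signal. ED50 in µg/kg iv by linear regression from 3-5 doses, 4-5 rats per dose.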

Chain of 5-hydroxytryptamine receptor 4 (O70528 whole entry): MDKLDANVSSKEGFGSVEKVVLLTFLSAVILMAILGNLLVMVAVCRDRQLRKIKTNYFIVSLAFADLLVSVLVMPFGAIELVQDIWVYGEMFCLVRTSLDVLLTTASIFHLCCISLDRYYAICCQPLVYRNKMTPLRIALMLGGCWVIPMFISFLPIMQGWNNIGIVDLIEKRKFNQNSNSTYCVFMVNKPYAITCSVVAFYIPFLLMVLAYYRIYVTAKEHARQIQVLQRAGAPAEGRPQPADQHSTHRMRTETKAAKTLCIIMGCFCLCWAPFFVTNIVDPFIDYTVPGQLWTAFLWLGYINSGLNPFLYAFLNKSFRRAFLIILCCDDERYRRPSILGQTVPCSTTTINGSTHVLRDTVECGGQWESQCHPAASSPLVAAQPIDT

Compound	Ki [2] [nM]	Ki [3] [nM]	Ki [1] [nM]	Ki [4] [nM]	Ki [5] [nM]	ED50 [6] [µg/kg]
O=C(OCCN1CCCCC1)c1c[nH]c2ccccc12			1			
COc1cccc2nc(N3CCNCC3)n(Cc3ccccc3)c12	> 1000	> 1000				
c1ccc2c(c1)nc(N1CCNCC1)n2C1CC1	> 1000	> 1000				
CCCn1c(N2CCNCC2)nc2ccccc21	> 1000	> 1000				
Cn1c(N2CCNCC2)nc2ccccc21	> 1000	> 1000	> 1000	50.1	> 1000	5.3
COc1cccc2c1nc(N1CCNCC1)n2Cc1ccccc1	> 1000	> 1000				
Clc1cc2nc(N3CCNCC3)n(Cc3ccccc3)c2cc1Cl	> 1000	> 1000				
CCn1c(N2CCNCC2)nc2ccccc21	> 1000	> 1000				
Cc1cc2nc(N3CCNCC3)n(Cc3ccccc3)c2cc1C	> 1000	> 1000				
CN1[C@@H]2CC[C@H]1C[C@@H](OC(=O)c1c[nH]c3ccccc13)C2 [TROPISETRON]				1.58		1.7

Now from value to compound, other results behind:

Ki [2] [nM]	Ki [3] [nM]	Compound	Ki [1] [nM]	Ki [4] [nM]	Ki [5] [nM]	ED50 [6] [µg/kg]
> 1000	> 1000	Clc1ccc2c(c1)nc(N1CCNCC1)n2Cc1ccccc1				
> 1000	> 1000	Cc1ccc2c(c1)nc(N1CCNCC1)n2Cc1ccccc1				
> 1000	> 1000	Oc1ccc2nc(N3CCNCC3)n(Cc3ccccc3)c2c1				
> 1000	> 1000	Oc1ccc2c(c1)nc(N1CCNCC1)n2Cc1ccccc1				
> 1000	> 1000	COc1ccc2c(c1)nc(N1CCNCC1)n2Cc1ccccc1				
> 1000	> 1000	Fc1ccc2c(c1)nc(N1CCNCC1)n2Cc1ccccc1				
> 1000	> 1000	COc1ccc2nc(N3CCNCC3)n(Cc3ccccc3)c2c1				
> 1000	> 1000	c1ccc(Cn2c(N3CCNCC3)nc3ccccc32)cc1 [LERISETRON]				2
